From ChEMBL document CHEMBL3862019, “Synthesis of novel ethyl 2,4-disubstituted 8-(trifluoromethyl)pyrido[2',3':3,4]pyrazolo[1,5-a]pyrimidine-9-carboxylate derivatives as promising anticancer agents” (Bioorg Med Chem Lett, 2016)
Activity calls are given as the source filed them. No cut-off for these calls is given here.

Tests used:
[1] = Cytotoxicity against human PC3 cells assessed as cell growth inhibition by MTT assay; assay type: functional, cell-based; conditions: PC-3
Summary of the method: (§1)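 IC50 values were read from dose–response curves for compounds that gave above 60% inhibition in the initial test. HUVEC (ATCC CRL-1730) served as the normal cell line.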

PC-3 = assay: Selectivity index, ratio of IC50 for HUVEC to IC50 for human PC3 cells
Summary of the method: (§2)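 SI is the IC50 in normal HUVEC divided by the IC50 of the same compound in the cancer cell line.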

[2] = Cytotoxicity against human HeLa cells assessed as cell growth inhibition by MTT assay; assay type: functional, cell-based; summary of the method: as §1
HeLa = assay: Selectivity index, ratio of IC50 for HUVEC to IC50 for human HeLa cells; summary of the method: as §2
[3] = Cytotoxicity against human MDA-MB-231 cells assessed as cell growth inhibition by MTT assay; assay type: functional, cell-based; summary of the method: as §1
[4] = Selectivity index, ratio of IC50 for HUVEC to IC50 for human MDA-MB-231 cells; summary of the method: as §2
[5] = Cytotoxicity against human HepG2 cells assessed as cell growth inhibition by MTT assay; assay type: functional, cell-based; summary of the method: as §1
HepG2 = assay: Selectivity index, ratio of IC50 for HUVEC to IC50 for human HepG2 cells; summary of the method: as §2
[6] = Cytotoxicity against HUVEC assessed as cell growth inhibition by MTT assay; assay type: toxicity, cell-based; conditions: human; summary of the method: as §1
[7] = target: T1, DNA topoisomerase 1 (Homo sapiens) (UniProt P11387); assay: Inhibition of human DNA TOP1 assessed as suppression of supercoiled plasmid HOT1 relaxation at 10 to 20 uM preincubated with enzyme followed by substrate addition measured after 30 mins by ethidium bromide dye-based agarose gel electrophoresis
T1 sequence (whole entry): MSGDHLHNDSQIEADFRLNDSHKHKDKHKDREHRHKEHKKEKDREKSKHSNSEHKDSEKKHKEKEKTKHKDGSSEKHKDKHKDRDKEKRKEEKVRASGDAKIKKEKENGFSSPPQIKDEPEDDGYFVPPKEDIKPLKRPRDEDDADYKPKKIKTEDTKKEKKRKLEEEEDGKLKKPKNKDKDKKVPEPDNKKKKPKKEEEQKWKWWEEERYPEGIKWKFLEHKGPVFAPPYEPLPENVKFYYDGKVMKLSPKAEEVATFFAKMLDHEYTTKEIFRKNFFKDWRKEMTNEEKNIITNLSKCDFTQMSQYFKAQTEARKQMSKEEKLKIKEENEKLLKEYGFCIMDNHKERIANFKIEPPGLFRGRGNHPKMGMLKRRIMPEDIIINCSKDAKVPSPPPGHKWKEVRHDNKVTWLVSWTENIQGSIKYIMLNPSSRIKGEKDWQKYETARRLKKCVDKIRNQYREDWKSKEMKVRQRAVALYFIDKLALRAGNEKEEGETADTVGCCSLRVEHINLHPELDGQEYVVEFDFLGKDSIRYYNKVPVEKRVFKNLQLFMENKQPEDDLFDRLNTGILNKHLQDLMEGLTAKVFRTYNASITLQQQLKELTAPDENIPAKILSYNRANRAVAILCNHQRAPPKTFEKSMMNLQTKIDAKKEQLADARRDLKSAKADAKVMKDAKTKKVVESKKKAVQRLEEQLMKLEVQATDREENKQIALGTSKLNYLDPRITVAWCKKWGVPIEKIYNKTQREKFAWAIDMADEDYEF
Summary of the method: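 Supercoiled plasmid pHOT1 was incubated with human topoisomerase I, with compound or camptothecin control at 10 and 20. Relaxation was resolved on a 1% agarose gel run with ethidium bromide, alongside supercoiled and relaxed DNA marker lanes.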

[8] = Cytotoxicity against HUVEC assessed as cell growth inhibition up to 100 uM by MTT assay; assay type: toxicity, cell-based; conditions: human

| SMILES | IC50 [1] [µM] | Ratio IC50 (PC-3) | IC50 [2] [µM] | Ratio IC50 (HeLa) | IC50 [3] [µM] | Ratio IC50 [4] | IC50 [5] [µM] | Ratio IC50 (HepG2) | IC50 [6] [µM] | inhibition [7] | Activity [6] | Activity [8] |
| --- | --- | --- | --- | --- | --- | --- | --- | --- | --- | --- | --- | --- |
| CCOC(=O)c1cc2c(nc1C(F)(F)F)nn1ccc(C)nc21 | 11.4 | 8.17 | 10.6 | 8.79 | 12.1 | 7.7 | 11.8 | 7.89 | 93.2 | Active | – | – |
| CCOC(=O)c1cc2c(nc1C(F)(F)F)nn1c(-c3ccc(OC)cc3)cc(-c3ccc(OC)cc3)nc21 | – | – | – | – | – | – | – | – | – | – | Non-Toxic | – |
| CCOC(=O)c1cc2c(nc1C(F)(F)F)nn1c(-c3ccc(OC(F)(F)F)cc3)cc(-c3cccs3)nc21 | 11.9 | 7.55 | 16.1 | 5.58 | 17.2 | 5.22 | 12.6 | 7.13 | 89.9 | – | – | – |
| CCOC(=O)c1cc2c(nc1C(F)(F)F)nn1c(-c3ccc(OC)cc3)cc(-c3ccccc3)nc21 | – | – | – | – | – | – | – | – | – | – | Non-Toxic | – |
| CCOC(=O)c1cc2c(nc1C(F)(F)F)nn1c(-c3c(F)cc(OC)cc3F)cc(-c3cccs3)nc21 | 22.8 | 4.07 | 20.4 | 4.54 | 21.1 | 4.39 | 23.5 | 3.94 | 92.8 | – | – | – |
| CCOC(=O)c1cc2c(nc1C(F)(F)F)nn1c(-c3ccc(F)cc3)cc(-c3ccc(OC)cc3)nc21 | 15.9 | 5.43 | 15.8 | 5.46 | 17.2 | 5.02 | 16.1 | 5.36 | 86.4 | – | – | – |
| CCOC(=O)c1cc2c(nc1C(F)(F)F)nn1c(C(F)(F)F)cc(C)nc21 | – | – | 25.6 | 3.44 | 24.3 | 3.62 | – | – | 88.2 | – | – | – |
| CCOC(=O)c1cc2c(nc1C(F)(F)F)nn1c(CC)cc(CC)nc21 | – | – | – | – | – | – | – | – | – | – | – | Non-Toxic |
| O=c1[nH]cc(F)c(=O)[nH]1 [FLUOROURACIL] | 1.8 | 44.22 | 1.6 | 49.75 | 1.9 | 41.89 | 1.8 | 44.22 | 79.6 | – | – | – |
| CCOC(=O)c1cc2c(nc1C(F)(F)F)nn1c(-c3ccccc3C)cc(-c3cccs3)nc21 | – | – | – | – | – | – | – | – | – | – | Non-Toxic | – |
| CCOC(=O)c1cc2c(nc1C(F)(F)F)nn1c(-c3ccc([N+](=O)[O-])cc3)cc(-c3ccccc3)nc21 | 16.3 | 5.57 | 18.2 | 4.98 | 12.2 | 7.44 | 14.2 | 6.39 | 90.8 | – | – | – |
| CCOC(=O)c1cc2c(nc1C(F)(F)F)nn1c(-c3ccccc3)cc(C)nc21 | – | – | 29.8 | 3.05 | 28.6 | 3.18 | – | – | 91.1 | – | – | – |
| CCOC(=O)c1cc2c(nc1C(F)(F)F)nn1c(-c3ccc(Cl)cc3)cc(-c3ccccc3)nc21 | – | – | – | – | – | – | – | – | – | – | Non-Toxic | – |
| CCOC(=O)c1cc2c(nc1C(F)(F)F)nn1c(-c3ccc(F)cc3)cc(-c3cccs3)nc21 | 15.1 | 5.68 | 15.3 | 5.61 | 17.1 | 5.02 | 16.8 | 5.11 | 85.9 | – | – | – |
| CCOC(=O)c1cc2c(nc1C(F)(F)F)nn1c(-c3ccc[nH]3)cc(-c3ccccc3)nc21 | 12.1 | 7.86 | 13.1 | 7.26 | 10.3 | 9.24 | 14.8 | 6.43 | 95.2 | Active | – | – |
| CCOC(=O)c1cc2c(nc1C(F)(F)F)nn1c(C)cc(C)nc21 | 22.1 | 4.48 | 18.2 | 5.45 | 20.1 | 4.93 | 21.2 | 4.67 | 99.2 | – | – | – |
